# Measured values taken from ChEMBL document CHEMBL3286129, “Optimization of peptidomimetic boronates bearing a P3 bicyclic scaffold as proteasome inhibitors” (Eur J Med Chem, 2014).
# The source made the active and inactive calls. No cut-off for these calls is given here.
# Columns and labels:
# NCI-H522 = assay: Growth inhibition of human NCI-H522 cells; format: functional
# COLO 205 = assay: Growth inhibition of human COLO205 cells; format: functional
# HCT-116 = assay: Growth inhibition of human HCT116 cells; format: functional
# [1] = Growth inhibition of human HCT15 cells; format: functional
# [2] = Growth inhibition of human SF295 cells; format: functional; conditions: SF-295
# [3] = Growth inhibition of human SF539 cells; format: functional
# SNB-75 = assay: Growth inhibition of human SNB75 cells; format: functional
# [4] = Growth inhibition of human LOXIMVI cells; format: functional; conditions: LOX IMVI
# M14 = assay: Growth inhibition of human M14 cells; format: functional
# SK-MEL-2 = assay: Growth inhibition of human SK-MEL-2 cells; format: functional
# SK-MEL-28 = assay: Growth inhibition of human SK-MEL-28 cells; format: functional
# SK-MEL-5 = assay: Growth inhibition of human SK-MEL-5 cells; format: functional
# [5] = Growth inhibition of human UACC62 cells; format: functional; conditions: UACC-62
# IGROV-1 = assay: Growth inhibition of human IGROV1 cells; format: functional
# [6] = Growth inhibition of human OVCAR3 cells; format: functional; conditions: OVCAR-3
# [7] = Growth inhibition of human NCI-ADR-RES cells; format: functional
# 786-0 = assay: Growth inhibition of human 786-0 cells; format: functional
# ACHN = assay: Growth inhibition of human ACHN cells; format: functional
# CAKI-1 = assay: Growth inhibition of human CAKI-1 cells; format: functional
# SN12C = assay: Growth inhibition of human SN12C cells; format: functional
# TK-10 = assay: Growth inhibition of human TK10 cells; format: functional
# DU-145 = assay: Growth inhibition of human DU145 cells; format: functional
# [8] = Growth inhibition of human Hs 578T cells; format: functional
# T47D = assay: Growth inhibition of human T47D cells; format: functional
# [9] = target: T1, Proteasome Macropain subunit MB1 (Homo sapiens, UniProt P28074); assay: Inhibition of chymotrypsin-like activity of 20S proteasome in human erythrocytes using Suc-Leu-Leu-Val-Tyr-AMC as substrate by fluorescence assay; conditions: read-out: Ki
# T1 sequence (P28074 whole entry): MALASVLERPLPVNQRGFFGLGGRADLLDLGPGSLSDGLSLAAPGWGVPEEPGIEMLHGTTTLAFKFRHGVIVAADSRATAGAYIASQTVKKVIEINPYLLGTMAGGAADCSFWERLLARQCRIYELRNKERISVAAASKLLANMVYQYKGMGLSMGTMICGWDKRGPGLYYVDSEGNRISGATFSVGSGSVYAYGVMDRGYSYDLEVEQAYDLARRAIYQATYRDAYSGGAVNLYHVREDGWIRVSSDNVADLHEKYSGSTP
# [10] = target: Proteasome Macropain subunit (Homo sapiens) (UniProt P49721); assay: Inhibition of trypsin-like activity of 20S proteasome in human erythrocytes using Boc-Leu-Arg-Arg-AMC as substrate by fluorescence assay; format: cell-based
# Sequence of Proteasome Macropain subunit (Homo sapiens) (P49721 whole entry): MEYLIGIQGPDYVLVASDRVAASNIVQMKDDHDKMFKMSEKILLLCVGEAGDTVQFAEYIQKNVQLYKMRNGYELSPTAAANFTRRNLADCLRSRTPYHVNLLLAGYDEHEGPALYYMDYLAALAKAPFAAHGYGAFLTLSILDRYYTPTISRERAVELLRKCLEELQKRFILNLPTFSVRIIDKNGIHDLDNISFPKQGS
# Outline: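 Human 20S proteasome 0.0025 mg/mL at 30 °C in 50 mM Tris pH 7.4, 50 mM NaCl, 0.5 mM EDTA, 0.03% SDS, 7.5% DMSO. Varied inhibitor concentrations; AMC release monitored continuously for 10 min, ex 380/em 460 nm. Ki derived from progress-curve IC50 fit.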
# [11] = Cytotoxicity against human NSCLC cells assessed as cell growth at 10 uM relative to control; format: functional; conditions: read-out: Activity
# Outline: (§1)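 Single-concentration screen against a panel of human cancer cell lines. Each value is the mean percent growth across the cell lines of that tumour subpanel.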
# [12] = Cytotoxicity against human colon cancer cells assessed as cell growth at 10 uM relative to control; format: functional; conditions: Cancer cell lines, read-out: Activity; outline: as §1
# [13] = Cytotoxicity against human CNSC cells assessed as cell growth at 10 uM relative to control; format: functional; conditions: read-out: Activity; outline: as §1
# [14] = Cytotoxicity against human prostate cancer cells assessed as cell growth at 10 uM relative to control; format: functional; conditions: Cancer cell lines, read-out: Activity; outline: as §1
# [15] = Cytotoxicity against human breast cancer cells assessed as cell growth at 10 uM relative to control; format: functional; conditions: Cancer cell lines, read-out: Activity; outline: as §1
# HL-60(TB) = assay: Growth inhibition of human HL-60(TB) cells; format: functional
# [16] = Growth inhibition of human MOLT4 cells; format: functional
# SR = assay: Growth inhibition of human SR cells; format: functional
# HOP-62 = assay: Growth inhibition of human HOP62 cells; format: functional
# [17] = Growth inhibition of human HOP92 cells; format: functional
# NCI-H226 = assay: Growth inhibition of human NCI-H226 cells; format: functional
# NCI-H23 = assay: Growth inhibition of human NCI-H23 cells; format: functional
# [18] = read-out: LC50 (the source's name)
smiles,measurement,setting,value
CC(C)C[C@H](NC(=O)CCn1ccc2ccccc2c1=O)B(O)O,GI50,NCI-H522,2.61 µM
same,LC50,NCI-H522,> 100 µM
same,TGI,NCI-H522,8.09 µM
same,GI50,COLO 205,5.06 µM
same,TGI,COLO 205,> 100 µM
same,CC50,COLO 205; [18],> 100 µM
same,GI50,HCT-116,1.55 µM
same,LC50,HCT-116,> 100 µM
same,TGI,HCT-116,19.8 µM
same,GI50,[1]; HCT-15,9.57 µM
same,TGI,[1]; HCT-15,> 100 µM
same,CC50,"[1]; HCT-15, read-out: LC50 (the source's name)",> 100 µM
same,GI50,[2],3.78 µM
same,LC50,[2],83.3 µM
same,TGI,[2],19.6 µM
same,GI50,[3]; SF-539,1.61 µM
same,TGI,[3]; SF-539,5.62 µM
same,CC50,"[3]; SF-539, read-out: LC50 (the source's name)",> 100 µM
same,GI50,SNB-75,2.94 µM
same,LC50,SNB-75,93.4 µM
same,TGI,SNB-75,15.9 µM
same,GI50,[4],2.11 µM
same,TGI,[4],6.78 µM
same,CC50,[4]; [18],> 100 µM
same,GI50,M14,4.23 µM
same,LC50 (concentration killing 50% of cells),M14,> 100 µM
same,TGI,M14,> 100 µM
same,GI50,SK-MEL-2,3.58 µM
same,LC50,SK-MEL-2,> 100 µM
same,TGI,SK-MEL-2,32.5 µM
same,GI50,SK-MEL-28,3.27 µM
same,TGI,SK-MEL-28,> 100 µM
same,CC50,SK-MEL-28; [18],> 100 µM
same,GI50,SK-MEL-5,4.3 µM
same,LC50 (concentration killing 50% of cells),SK-MEL-5,83.7 µM
same,TGI,SK-MEL-5,19 µM
same,GI50,[5],4.29 µM
same,LC50 (concentration killing 50% of cells),[5],> 100 µM
same,TGI,[5],24.9 µM
same,GI50,IGROV-1,12.3 µM
same,LC50,IGROV-1,> 100 µM
same,TGI,IGROV-1,> 100 µM
same,GI50,[6],1.97 µM
same,LC50 (concentration killing 50% of cells),[6],31.7 µM
same,TGI,[6],5.66 µM
same,GI50,[7],67.1 µM
same,LC50,[7],> 100 µM
same,TGI,[7],> 100 µM
same,GI50,786-0,4.76 µM
same,TGI,786-0,> 100 µM
same,CC50,786-0; [18],> 100 µM
same,GI50,ACHN,1.75 µM
same,TGI,ACHN,> 100 µM
same,CC50,ACHN; [18],> 100 µM
same,GI50,CAKI-1,2.93 µM
same,TGI,CAKI-1,27 µM
same,CC50,CAKI-1; [18],> 100 µM
same,GI50,SN12C,11.2 µM
same,TGI,SN12C,55.4 µM
same,CC50,SN12C; [18],> 100 µM
same,GI50,TK-10,2.93 µM
same,LC50,TK-10,> 100 µM
same,TGI,TK-10,9.8 µM
same,GI50,DU-145,9.13 µM
same,TGI,DU-145,> 100 µM
same,CC50,DU-145; [18],> 100 µM
same,GI50,[8],3.63 µM
same,TGI,[8],48.7 µM
same,CC50,[8]; [18],> 100 µM
same,GI50,T47D,3.71 µM
same,TGI,T47D,29.3 µM
same,CC50,T47D; [18],> 100 µM
same,Ki,[9],0.051 µM
same,inhibition,[10],inactive
same,growth at 10 µM,[11],60.3%
same,growth at 10 µM,[12],45.1%
same,growth at 10 µM,[13],52%
same,growth at 10 µM,[14],57.8%
same,growth at 10 µM,[15],38.1%
same,GI50,HL-60(TB),2.69 µM
same,TGI,HL-60(TB),49.5 µM
same,CC50,HL-60(TB); [18],> 100 µM
same,GI50,[16]; MOLT-4,1.28 µM
same,TGI,[16]; MOLT-4,5.94 µM
same,CC50,"[16]; MOLT-4, read-out: LC50 (the source's name)",> 100 µM
same,GI50,SR,1.7 µM
same,TGI,SR,28.9 µM
same,CC50,SR; [18],> 100 µM
same,GI50,HOP-62,4.51 µM
same,TGI,HOP-62,22.1 µM
same,CC50,HOP-62; [18],96.4 µM
same,GI50,[17]; HOP-92,10.9 µM
same,TGI,[17]; HOP-92,67.1 µM
same,CC50,"[17]; HOP-92, read-out: LC50 (the source's name)",> 100 µM
same,GI50,NCI-H226,1.47 µM
same,TGI,NCI-H226,3.24 µM
same,CC50,NCI-H226; [18],7.15 µM
same,GI50,NCI-H23,25.4 µM
same,TGI,NCI-H23,> 100 µM
same,CC50,NCI-H23; [18],> 100 µM
